# This is a sample that favours compounds with a hit; in the whole collection about 1.9% have one here.
# SR-BI HDL uptake: inhibitors of mouse SR-BI mediated HDL lipid uptake. Q61009. ldlA[mSR-BI] CHO cells, DiI-HDL uptake fluorescence, 3 h. inhibition, % at 12.5 µM. actives 0.96% (n = 320,000);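 active = mean replicate inhibition of at least 70% and a set share of replicates each scoring 70 or more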;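 also: 0% = median of neutral control wells and 100% = median of positive control wells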
# Target sequence (Q61009 whole entry, looked up): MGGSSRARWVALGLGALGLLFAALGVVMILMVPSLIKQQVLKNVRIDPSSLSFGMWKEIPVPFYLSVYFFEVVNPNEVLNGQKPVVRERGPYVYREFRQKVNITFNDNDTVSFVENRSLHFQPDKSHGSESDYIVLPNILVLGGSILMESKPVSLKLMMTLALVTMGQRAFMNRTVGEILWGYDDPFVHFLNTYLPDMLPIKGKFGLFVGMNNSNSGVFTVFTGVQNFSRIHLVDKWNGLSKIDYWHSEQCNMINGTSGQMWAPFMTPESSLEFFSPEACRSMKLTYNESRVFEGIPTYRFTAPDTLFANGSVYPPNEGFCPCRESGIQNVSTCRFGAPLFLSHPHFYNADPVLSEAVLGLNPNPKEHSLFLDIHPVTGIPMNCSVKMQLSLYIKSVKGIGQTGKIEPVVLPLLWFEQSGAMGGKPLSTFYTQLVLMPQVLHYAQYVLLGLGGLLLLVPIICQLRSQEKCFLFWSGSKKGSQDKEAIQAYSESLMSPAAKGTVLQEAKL
# Rin1 Abl inh: inhibitors of human Rin1-Abl protein interaction | actives 0.4% (n = 360,000) | TR-FRET Rin1/Abl binding, biochemical | inhibition, % at 7.35 µM | P00519+Q13671; in the data active = inhibition above about 5%, passing the limit was not always enough
# GRK2 inh: human GRK2 inhibition via aptamer displacement. P25098. bead flow cytometry, FAM-aptamer displacement from GRK2. inhibition of aptamer binding, % at 10 µM. actives 0.59% (n = 330,000). AID 488847;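 active = inhibition of aptamer binding above 40%, roughly 3 SD of noise, on plates passing a quality check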;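 also: median bead fluorescence of bound FAM aptamer so fluorescent compounds give negative values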
# SR-BI DiI-HDL act: SR-BI HDL lipid transfer activation; actives 0.096% (n = 320,000); CHO ldlA[mSR-BI] cells, DiI-HDL uptake fluorescence, 3 h; 100 = double the neutral-control signal; activation, % at 12.5 µM;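 active = mean replicate activation of at least 60% and every replicate at or above 60%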;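 also: 0% = median plate neutral-control signal and 100% = twice that signal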
#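 Material: SR-BI-overexpressing, LDLR-lacking CHO cells | Dosing: Single compound concentration, delivered by pin transfer | Probe or stimulus: Labelled HDL, 10 µg/mL | Signal: Bottom-read cell fluorescence after medium removal, ex 550/em 595 nm | Schedule: 3 h, 37 °C | Evaluation: HDL uptake via cellular fluorescence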
# Active calls of the source: *; · = not tested or not shown.
SMILES,SR-BI HDL uptake,Rin1 Abl inh,GRK2 inh,SR-BI DiI-HDL act
CCOC(=O)c1ccc(NC(=O)c2ccc(OC(C)C)c(OC)c2)cc1,91.7*,5.2,1.0,-91.7
CC(C)CN1CCC1(C)C(=O)Nc1cccc(C#N)c1 (centres undefined),·,-1.4,·,·
COc1ccc(/C=N/Nc2nc(C)cc(-c3ccccc3)n2)c(OC)c1,73.8*,-1.7,0.0,-73.8
CCCNC(=O)C1(C)CCCN(CCC(=O)c2ccccc2)C1 (centres undefined),·,0.9,·,·
CC(Oc1cccc(Cl)c1)C(=O)NNC(=O)c1cccnc1 (centres undefined),-34.9,2.0,0.0,34.9
CN(C)CCCN(C(=O)c1ccc([N+](=O)[O-])o1)c1nc2cc3c(cc2s1)OCO3,-27.6,-4.9,55.0*,·
CC(C)C(=O)Nc1ccc(C(=O)N/N=C/c2cc(Br)cc(Br)c2O)cc1,146.5*,0.4,0.0,-146.5
Fc1ccc(Nc2nc(-c3ccncc3)nc3ccccc23)cc1,77.9*,-1.5,0.0,-77.9
CCN1CCN(c2cc(C(C)C)nc3c(-c4ccccc4)c(C)nn23)CC1,·,-2.0,0.0,·
Cc1cc(C)nc(-n2ncc3c2CC(c2cccc(Cl)c2)CC3=O)n1 (centres undefined),18.0,-1.0,0.0,-18.0
O=C(O)c1cccc(-c2noc(-c3cccc(Cl)c3)n2)c1,-20.2,-0.3,0.0,20.2
CN(Cc1ccccc1)C(=O)CN1CCN(S(=O)(=O)c2ccccc2F)CC1,·,-3.8,·,·
O=C(c1ccc(S(=O)(=O)N2CCCC2)cc1)N1CCCc2ccccc21,77.5*,-0.7,0.0,-77.5
CCOC(=O)c1csc(NC(=O)c2cc(OC)c(OC)c(OC)c2)n1,77.2*,-3.5,1.0,-77.2
CCN(CC)c1ccc(/C=N/Nc2nc3ccccc3[nH]2)c(O)c1,113.7*,4.6,10.0,-113.6
COCCn1c(=O)[nH]c(=O)c2c1nc(-c1ccc(-c3ccc(Cl)cc3[N+](=O)[O-])o1)n2Cc1ccccc1,10.5,-0.4,4.0,-10.5
O=C(Nc1ccc(O)c(-c2nc3ccccc3s2)c1)c1cc(=O)c2ccccc2o1,12.9,4.9,90.0*,-12.9
Cn1c(NCc2ccccc2Cl)nc2ccccc21,-12.6,0.5,6.0,12.6
CCOc1ccc(-c2c(C(=O)N/N=C/c3cccs3)nnn2-c2nonc2N)cc1,80.7*,-1.8,0.0,-80.7
CC(=O)c1c(C)[nH]c(C(=O)CSc2nnc(-c3ccco3)n2Cc2ccccc2)c1C,80.0*,3.2,2.0,-80.0
COCCNC(=S)Nc1cc2oc3ccccc3c2cc1OC,92.6*,-0.6,0.0,-92.6
CCCc1c(C(=O)N/N=C/c2ccccc2C(F)(F)F)nnn1-c1nonc1N,75.7*,3.6,4.0,-75.7
COc1ccccc1CN1CC(C(=O)N(C)Cc2ccc(C)o2)CCC1=O (centres undefined),-15.2,-0.8,4.0,15.2
CCc1nnc(NC(=O)c2cccc(S(=O)(=O)N3CCCC3)c2)s1,-10.0,1.5,0.0,10.0
Nc1nc(N)nc(C2C=CCCC2)n1 (centres undefined),-4.2,1.9,·,4.2
SMILES,SR-BI HDL uptake,Rin1 Abl inh,GRK2 inh,SR-BI DiI-HDL act
COc1cc(OC)c(NC(=O)CCCNC(=O)Cn2cnc3sc(C)c(C)c3c2=O)cc1Cl,81.4*,-0.3,1.0,-81.4
CC(=O)c1c(C(C)=O)c(C)n(-c2nc(-c3cccs3)c(C)s2)c1C,66.4,-2.1,0.0,-66.4
C=CCCC(=O)Nc1ccc(Br)cn1,89.4*,1.4,0.0,-89.4
CCn1ccnc1CN(C)C(=O)C1CCC(=O)N(Cc2cccc(C(F)(F)F)c2)C1 (centres undefined),-9.0,1.1,4.0,9.0
COc1ccc(-c2cc(C(=O)Nc3c(C)nn(Cc4ccccc4)c3C)no2)cc1,76.3*,0.4,2.0,-76.3
COc1ccc(C(=O)N2CCCC(c3cc(C(=O)Nc4ccccc4)no3)C2)cc1 (centres undefined),·,2.4,·,·
CCOc1ccc(OCCn2nnc3ccccc3c2=O)cc1,-152.1,3.7,0.0,152.1*
CC1CN(S(=O)(=O)c2cccc(C(=O)OCCOc3ccccc3)c2)CC(C)O1 (centres undefined),39.1,3.0,4.0,-39.1
O=C(Nc1ccc(N2CCCC2)cc1)c1ccc2ccccc2c1,88.5*,5.2,0.0,-88.5
CCCCCCCCOC(=O)c1cc([N+](=O)[O-])c(Sc2ncnc3nc[nH]c23)c([N+](=O)[O-])c1,76.6*,2.1,·,-76.6
